“Also recorded” adds a separate entry of the source. Read-outs that look alike come from different tables or passages of the source.
Key:
[1] = Plasma levodopa pharmacokinetics after inhaled; assay type: in vivo, human; details: for AUC: inhaled or intranasal
Method in brief: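 Eight Parkinson's patients, not in the off state, got single morning doses at least 7.5 h after their last home dose, fasting 60 min before to 60 min after. Oral doses were 100/25–250/62.5 mg with decarboxylase inhibitor, normalised to 100 mg. Plasma had glutathione added and was stored at −80°C, then assayed by LC-MS/MS (LOQ 1.0 nmol/l). Half-life came from Cmax and the last concentration.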

[2] = Airway tolerability: spirometry; assay type: in vivo, human
Method in brief: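 Eight patients with Parkinson's disease (not off) inhaled dry-powder levodopa by mouth: 30 mg, then 60 mg (2 × 30 mg). At a third visit they took their regular oral levodopa/decarboxylase inhibitor. Visits were ≥7 days apart, in the morning, ≥7.5 h after the last home dose, with no food for 60 min either side. Spirometry (pneumotachograph, ATS/ERS) was done before and ±35 and 100 min after dosing. FEV1 drop >10% from baseline was deemed relevant. Cough and dyspnoea were queried each session (Borg scale).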

[3] = Delivered dose and fine particle dose from the Cyclops inhaler; assay type: physicochemical; details: at 4 kPa; laser diffraction
Method in brief: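 Residue left in the inhaler after each patient inhalation was measured by UV spectrophotometry. Delivered dose was calculated as blister dose minus inhaler residue. Fine particle dose (<5 µm) was measured by laser diffraction at 4 kPa.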

[4] = cited from earlier work
[5] = progressed, fluctuating patients; cited from earlier work
[6] = after subcutaneous injection; cited from earlier work

Row | Compound | AUC ([1]; human, plasma, 30 mg) [ng·h/mL] | AUC ([1]; human, plasma, 60 mg) [ng·h/mL] | half-life ([1]; human, plasma, po, mean elimination half-life time, oral administration of levodopa plus decarboxylase inhibitor) [h] | elimination half-life ([1]; inhaled levodopa, both doses, range and mean) [h] | time by which inhaled levodopa is absorbed faster in the blood plasma than oral ([1]; inhaled vs oral) | relative bioavailability of inhaled levodopa in comparison with oral levodopa ([1]; inhaled without carboxylase inhibitor vs oral with carboxylase inhibitor) [%] | mean elimination half-life time ([1]; oral administration of levodopa plus decarboxylase inhibitor) [h] | change in lung-function parameters (FEV1, FVC, MEF50) ([2]; after inhalation of 30 mg or 60 mg levodopa, spirometry ±35 and 100 min after administration) | tolerability ([2]; after inhalation, 30 and 60 mg) | change in lung-function parameters (FEV1, FVC, MEF50) ([2]; after oral administration of levodopa) | patients experiencing cough or dyspnoea ([2]; during or after inhalation) | fine particle dose (<5 µm) [3] | plasma levodopa concentration ([4]; 10 min after 100 mg oral levodopa in the fasted state) | absolute bioavailability ([4]; oral immediate-release levodopa combined with a decarboxylase inhibitor) | absolute bioavailability ([4]; oral immediate-release levodopa) | increase in levodopa effect compartment concentration giving maximum effect on finger tapping [5] [ng/mL] | lag time to onset of effect [6] [min]
1 | N[C@@H](Cc1ccc(O)c(O)c1)C(=O)O [levodopa, Levodopa] | 9.69 | 9.58 | 1.13 ± 0.343 | 0.967 | up to 85 min | 53 | 1.13 | No significant change; also recorded: none of the patients | well tolerated | No significant change | none of the patients | 45 % of the delivered dose | around 150 ng/ml | approximately 85% | 40–60% | 200 to 400 | –
2 | CN1CCc2cccc3c2[C@H]1Cc1ccc(O)c(O)c1-3 [apomorphine] | – | – | – | – | – | – | – | – | – | – | – | – | – | – | – | – | > 20

Reference: publication PMC6589987 (Therapeutic Advances in Chronic Disease, 2019)
